Experimental data pooled from the literature.
pIC50: −log10 of the molar value.

O[C@@H](CN[C@@H](COCC1CC1)Cc1ccccc1)c1cc(Cl)cc2c1-c1ccc(Cl)cc1C2  pIC50 (Plasmodium falciparum; parasite growth, SYBR Green; W2; 48 h, drug-resistant strain, blood stage): 8.27
Cn1cc2c3c1C(=O)C(NCCc1ccc(O)cc1)=CC3=[N+](C)CC2  pIC50 (Plasmodium falciparum; parasite growth, SYBR Green; 3D7; blood stage): 7.36
CC(C)C[C@@H]1NC(=O)[C@H](CC(N)=O)NC(=O)[C@H](CCCNC(=N)N)NC(=O)[C@H]([C@@H](C)O)NC(=O)[C@@H]2CSSC[C@@H]3NC(=O)[C@H]([C@@H](C)O)NC(=O)CNC(=O)CNC(=O)[C@H](C(C)C)NC(=O)[C@@H]4CSSC[C@H](NC(=O)[C@H](CCCCN)NC(=O)[C@H](CSSC[C@H](NC(=O)[C@H](C(C)C)NC(=O)[C@@H]5CCCN5C(=O)[C@H](CC(C)C)NC1=O)C(=O)NCC(=O)N[C@@H](CCC(=O)O)C(=O)N[C@@H]([C@@H](C)O)C(=O)N4)NC(=O)CNC(=O)[C@@H]1CCCN1C(=O)[C@H]([C@@H](C)O)NC(=O)[C@H](CC(N)=O)NC3=O)C(=O)N[C@@H](CO)C(=O)N[C@@H](Cc1c[nH]c3ccccc13)C(=O)N1CCC[C@H]1C(=O)N[C@@H](C(C)C)C(=O)N2  pIC50 (Sf9; cell growth or viability, MTT; 24 h): 5.74
Cn1cc2c3c1C(=O)C(N)=CC3=NCC2  pIC50 (Plasmodium falciparum; parasite growth, SYBR Green; 3D7; blood stage): 5.48
N.N.[Cl][Pt][Cl]  pIC50 (NCI-H460; cell growth or viability, MTT): 5.12
CC(C)C[C@@H]1NC(=O)CNC(=O)[C@H](CC(N)=O)NC(=O)[C@H](CCCNC(=N)N)NC(=O)[C@H]([C@@H](C)O)NC(=O)[C@@H]2CSSC[C@@H]3NC(=O)[C@H]([C@@H](C)O)NC(=O)CNC(=O)CNC(=O)[C@H](C(C)C)NC(=O)[C@@H]4CSSC[C@H](NC(=O)[C@H](CCCCN)NC(=O)[C@H](CSSC[C@H](NC(=O)[C@H](C(C)C)NC(=O)[C@@H]5CCCN5C1=O)C(=O)NCC(=O)N[C@@H](CCC(=O)O)C(=O)N[C@@H]([C@@H](C)O)C(=O)N4)NC(=O)CNC(=O)[C@@H]1CCCN1C(=O)[C@H]([C@@H](C)O)NC(=O)[C@H](CC(N)=O)NC3=O)C(=O)N[C@@H](CO)C(=O)N[C@@H](Cc1c[nH]c3ccccc13)C(=O)N1CCC[C@H]1C(=O)N[C@@H](C(C)C)C(=O)N2  pIC50 (Sf9; cell growth or viability, MTT; 24 h): 5.59
CCCCCNCC(O)c1cc(Cl)cc2c1-c1ccc(Cl)cc1C2 (racemic)  pIC50 (Plasmodium falciparum; parasite growth, SYBR Green; W2; 48 h, drug-resistant strain, blood stage): 8.06
C[N+]1=C2C=C(NCCc3ccc(O)cc3)C(=O)c3[nH]cc(c32)CC1  pIC50 (Plasmodium falciparum; parasite growth, SYBR Green; 3D7; blood stage): 7.73
OC(c1cc(C(F)(F)F)nc2c(C(F)(F)F)cccc12)C1CCCCN1 (centres unmarked)  pIC50 (Plasmodium falciparum; parasite growth, SYBR Green; W2; 48 h, drug-resistant strain, blood stage): 7.68
CC(C)C[C@@H]1NC(=O)[C@H](CC(N)=O)NC(=O)[C@H](CCCNC(=N)N)NC(=O)[C@H]([C@@H](C)O)NC(=O)[C@@H]2CSSC[C@@H]3NC(=O)[C@H]([C@@H](C)O)NC(=O)CNC(=O)CNC(=O)[C@H](C(C)C)NC(=O)[C@@H]4CSSC[C@H](NC(=O)[C@H]([C@@H](C)O)NC(=O)[C@H](CSSC[C@H](NC(=O)[C@H](C(C)C)NC(=O)[C@@H]5CCCN5C(=O)[C@H](CC(C)C)NC1=O)C(=O)NCC(=O)N[C@@H](CCC(=O)O)C(=O)N[C@@H]([C@@H](C)O)C(=O)N4)NC(=O)CNC(=O)[C@@H]1CCCN1C(=O)[C@H]([C@@H](C)O)NC(=O)[C@H](CC(N)=O)NC3=O)C(=O)N[C@@H](CO)C(=O)N[C@@H](Cc1c[nH]c3ccccc13)C(=O)N1CCC[C@H]1C(=O)N[C@@H](C(C)C)C(=O)N2  pIC50 (Sf9; cell growth or viability, MTT; 24 h): 5.74
Cc1c2ccncc2c(C)c2c1[nH]c1ccccc12  GI50 (NCI-H460; cell growth or viability, SRB; 72 h): 4100 nM
